Measurements taken from ChEMBL document CHEMBL1130414, “Muscarinic analgesics with potent and selective effects on the gastrointestinal tract: potential application for the treatment of irritable bowel syndrome” (J Med Chem, 1997).

Assays:
Mustela putorius furo [1] = experiment: Minimum intravenous effective dose required to inhibit jejunal motility in ferrets; format: functional
Procedure, shortened: (§1)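 Anesthetized male ferrets (800–1200 g), fasted 24 h before surgery, dosed iv. Spontaneous jejunal motility recorded manometrically via catheters inserted into jejunum. Value is minimum effective (threshold) dose inhibiting motility; each animal its own control; number of determinations recorded, SEM given when replicates differed.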

Mustela putorius furo [2] = experiment: Intravenous effective dose required to produce a 1 mV increase in transmural potential difference in ferrets (GI side effect); format: functional
Procedure, shortened: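 Anesthetized male ferrets (800–1200 g), fasted 24 h before surgery, dosed iv. Transmural potential difference across jejunal wall measured with calomel half-cells and salt bridges (one in luminal fluid, other via wick electrode in serosal fluid) to an electrometer. Value is dose giving >1 mV rise in potential difference; each animal its own control.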

Mus musculus = experiment: Analgesic activity measured using mouse writhing antinociceptive assay after subcutaneous administration; format: functional; conditions: sc
Procedure, shortened: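 Male Cr1:CF1 mice, groups of 5–10, given vehicle or compound sc; 25 min later 0.5% acetic acid ip. Writhes per mouse counted in individual chambers 5–10 min after acid (30–35 min post-dose), expressed as mean writhes over 5 min. ED50 from linear regression.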

[3] = molecular target: Muscarinic acetylcholine receptor; experiment: Binding affinity against Muscarinic acetylcholine receptors using [3H]oxotremorine-M as radioligand in rat cortex
Procedure, shortened: (§2)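 Rat cortex radioligand displacement with [³H]oxotremorine-M, which labels the agonist conformational state of muscarinic receptors without subtype selectivity. Affinity is reported as Ki (nM) ± SEM.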

[4] = Mean plasma concentration measured 1 h following an oral dose of 30 mg/kg; format: ADME, organism-based; design: dose 30 mg/kg, route oral
Procedure, shortened: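 Rats dosed orally at 30 mg/kg; parent compound plasma concentration measured 1 h after dosing, reported as mean.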

Mustela putorius furo [5] = experiment: Minimum intravenous effective dose required to inhibit spontaneous motility in ferrets; format: functional; procedure, shortened: as §1
[6] = molecular target: Muscarinic acetylcholine receptor; experiment: Binding affinity against Muscarinic acetylcholine receptor using [3H]oxotremorine-M as radioligand in rat cortex; procedure, shortened: as §2

CCCCOc1nsnc1C1=CCCN(C)C1
Dose (Mustela putorius furo [1]): 0.003 mg/kg | ED (1mV) (Mustela putorius furo [2]): 0.007 mg/kg | ED50 (Mus musculus): 0.41 mg/kg | Ki [3]: 1.4 nM

CCCCSc1nccnc1C1CN2CCC1CC2 (configuration not stated)
Dose (Mustela putorius furo [1]): 0.003 mg/kg | ED (1mV) (Mustela putorius furo [2]): 0.03 mg/kg | ED50 (Mus musculus): 3.2 mg/kg | Ki [3]: 0.5 nM

FC(F)(F)CCCSc1nsnc1[C@H]1CN2CCC[C@H]1C2
concentration at 1 h [4]: 805 ng/mL | ED50 (Mustela putorius furo [5]): 0.00017 mg/kg | ED (1mV) (Mustela putorius furo [2]): 0.015 mg/kg | ED50 (Mus musculus): 0.1 mg/kg | Ki [3]: 0.42 nM

FC(F)(F)CCCCSc1nsnc1[C@@H]1CN2CCC[C@@H]1C2
Dose (Mustela putorius furo [1]): 0.001 mg/kg | ED (1mV) (Mustela putorius furo [2]): 0.01 mg/kg | ED50 (Mus musculus): 0.07 mg/kg | Ki [3]: 0.24 nM

FC(F)(F)CCCSc1nsnc1[C@H]1CN2CCC[C@@H]1C2
ED50 (Mustela putorius furo [5]): 0.0053 mg/kg | ED (1mV) (Mustela putorius furo [2]): >0.03 mg/kg | ED50 (Mus musculus): 1.8 mg/kg | Ki [3]: 9.6 nM

CN1CCC=C(c2nsnc2SCCCc2cccs2)C1
Dose (Mustela putorius furo [1]): 0.03 mg/kg | ED (1mV) (Mustela putorius furo [2]): 0.03 mg/kg | ED50 (Mus musculus): > 10 mg/kg | Ki [3]: 10 nM

CCCCCCSc1nsnc1C1=CCCN(CC)C1
Dose (Mustela putorius furo [1]): >0.03 mg/kg | ED (1mV) (Mustela putorius furo [2]): >0.03 mg/kg | ED50 (Mus musculus): > 10 mg/kg | Ki [3]: 18 nM

CCCCSc1nsnc1C1=CCCNC1
Dose (Mustela putorius furo [1]): 0.03 mg/kg | ED (1mV) (Mustela putorius furo [2]): 0.03 mg/kg | ED50 (Mus musculus): 0.14 mg/kg | Ki [3]: 3.5 nM

C=CCCCCOc1nsnc1C1=CCCN(C)C1
Dose (Mustela putorius furo [1]): 0.03 mg/kg | ED (1mV) (Mustela putorius furo [2]): 0.003 mg/kg | ED50 (Mus musculus): 0.9 mg/kg | Ki [3]: 3 nM

FC(F)(F)CCSc1nsnc1[C@@H]1CN2CCC[C@@H]1C2
Dose (Mustela putorius furo [1]): 0.003 mg/kg | ED (1mV) (Mustela putorius furo [2]): 0.01 mg/kg | ED50 (Mus musculus): 0.1 mg/kg | Ki [3]: 0.44 nM

FC(F)(F)CCCSc1nsnc1[C@@H]1CN2CCC[C@H]1C2
ED50 (Mustela putorius furo [5]): 0.0047 mg/kg | ED (1mV) (Mustela putorius furo [2]): >0.03 mg/kg | ED50 (Mus musculus): > 10 mg/kg | Ki [3]: 25 nM

CN1CCC=C(c2nsnc2SCCCc2ccccc2)C1
Dose (Mustela putorius furo [1]): 0.01 mg/kg | ED (1mV) (Mustela putorius furo [2]): 0.03 mg/kg | ED50 (Mus musculus): > 10 mg/kg | Ki [3]: 1 nM

CCCCCCSc1nccnc1C1CN2CCC1CC2 (configuration not stated)
Dose (Mustela putorius furo [1]): >0.03 mg/kg | ED (1mV) (Mustela putorius furo [2]): >0.03 mg/kg | ED50 (Mus musculus): 2.3 mg/kg | Ki [3]: 4 nM

CCCCSc1nsnc1[C@@H]1CN2CCC[C@@H]1C2
concentration at 1 h [4]: 21 ng/mL | Dose (Mustela putorius furo [1]): 0.001 mg/kg | ED (1mV) (Mustela putorius furo [2]): 0.001 mg/kg | ED50 (Mus musculus): 0.19 mg/kg | Ki [3]: 0.45 nM

FC(F)(F)CCCSc1nsnc1[C@@H]1CN2CCC[C@@H]1C2
ED50 (Mustela putorius furo [5]): 0.017 mg/kg | ED (1mV) (Mustela putorius furo [2]): 0.002 mg/kg | ED50 (Mus musculus): 0.35 mg/kg | Ki [3]: 0.33 nM

CCCCSc1nsnc1C1CN2CCCC1C2 (racemic)
Dose (Mustela putorius furo [1]): 0.001 mg/kg | ED (1mV) (Mustela putorius furo [2]): 0.001 mg/kg | ED50 (Mus musculus): 0.03 mg/kg | Ki [3]: 0.36 nM

FC(F)(F)CCCSc1nsnc1C1CN2CCCC1C2 (racemic)
Dose (Mustela putorius furo [1]): 0.001 mg/kg | ED (1mV) (Mustela putorius furo [2]): 0.03 mg/kg | ED50 (Mus musculus): 0.1 mg/kg | Ki [6]: 0.4 nM

CC(C)CCCSc1nsnc1C1CN2CCCC1C2 (racemic)
Dose (Mustela putorius furo [1]): 0.03 mg/kg | ED (1mV) (Mustela putorius furo [2]): 0.003 mg/kg | ED50 (Mus musculus): 0.95 mg/kg | Ki [3]: 0.91 nM

CN1[C@@H]2CC[C@H]1C[C@@H](OC(=O)C(CO)c1ccccc1)C2 (some centres not stated) [ATROPINE]
ED50 (Mustela putorius furo [5]): 0.00073 mg/kg | ED (1mV) (Mustela putorius furo [2]): >0.03 mg/kg | ED50 (Mus musculus): > 30 mg/kg

CN1CC[C@]23c4c5ccc(O)c4O[C@H]2[C@@H](O)C=C[C@H]3[C@H]1C5 [MORPHINE]
ED50 (Mus musculus): 0.3 mg/kg

CCCCSc1nsnc1C1CN2CCC1CC2 (configuration not stated) [VEDACLIDINE]
Dose (Mustela putorius furo [1]): 0.003 mg/kg | ED (1mV) (Mustela putorius furo [2]): 0.01 mg/kg | ED50 (Mus musculus): 0.19 mg/kg | Ki [3]: 0.4 nM
